Reference: ChEMBL document CHEMBL4177719, “Synthesis and evaluation of biaryl derivatives for structural characterization of selective monoamine oxidase B inhibitors toward Parkinson's disease therapy” (Bioorg Med Chem, 2018)
Activity calls are given as the source filed them. The calls are words filed in the database; no cut-off is given here.

Experiments:
[1] = target: T1, Amine oxidase [flavin-containing] B (Homo sapiens, UniProt P27338); assay: Inhibition of recombinant human MAO-B using benzylamine as substrate preincubated for 15 mins followed by substrate addition measured after 20 mins by amplex red reagent based spectrophotometric assay
T1 sequence (P27338 whole entry): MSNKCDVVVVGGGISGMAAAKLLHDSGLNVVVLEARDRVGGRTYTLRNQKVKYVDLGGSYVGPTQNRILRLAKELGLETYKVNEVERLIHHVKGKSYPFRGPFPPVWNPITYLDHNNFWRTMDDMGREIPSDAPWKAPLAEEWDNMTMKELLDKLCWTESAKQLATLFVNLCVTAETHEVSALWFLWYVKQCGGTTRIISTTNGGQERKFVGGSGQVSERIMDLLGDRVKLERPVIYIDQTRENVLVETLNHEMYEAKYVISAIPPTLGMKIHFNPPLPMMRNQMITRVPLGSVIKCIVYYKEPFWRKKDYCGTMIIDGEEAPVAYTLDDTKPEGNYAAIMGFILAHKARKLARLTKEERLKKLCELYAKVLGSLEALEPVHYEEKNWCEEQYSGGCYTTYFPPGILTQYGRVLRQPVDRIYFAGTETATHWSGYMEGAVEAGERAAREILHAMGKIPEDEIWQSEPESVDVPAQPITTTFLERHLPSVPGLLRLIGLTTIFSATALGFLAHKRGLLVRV

[2] = target: T2, Amine oxidase [flavin-containing] A (Homo sapiens, UniProt P21397); assay: Inhibition of recombinant human MAO-A using p-tyramine as substrate preincubated for 15 mins followed by substrate addition measured after 20 mins by amplex red reagent based spectrophotometric assay
T2 sequence (P21397 whole entry): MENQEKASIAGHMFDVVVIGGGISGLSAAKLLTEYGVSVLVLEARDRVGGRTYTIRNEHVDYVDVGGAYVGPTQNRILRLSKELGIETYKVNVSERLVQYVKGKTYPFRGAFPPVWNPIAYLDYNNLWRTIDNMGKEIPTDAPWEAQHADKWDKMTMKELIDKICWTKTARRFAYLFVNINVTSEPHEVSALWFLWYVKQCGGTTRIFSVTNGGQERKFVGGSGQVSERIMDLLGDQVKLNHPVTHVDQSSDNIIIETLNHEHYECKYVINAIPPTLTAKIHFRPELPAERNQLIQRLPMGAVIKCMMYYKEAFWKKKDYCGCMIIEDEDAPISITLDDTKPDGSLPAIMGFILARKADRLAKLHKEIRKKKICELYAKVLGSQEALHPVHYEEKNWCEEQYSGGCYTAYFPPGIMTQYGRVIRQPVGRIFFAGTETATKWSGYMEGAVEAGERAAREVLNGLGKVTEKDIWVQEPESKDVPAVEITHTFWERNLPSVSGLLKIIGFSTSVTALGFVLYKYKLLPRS
Outline: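 Recombinant human MAO-A with compounds at final 10⁻⁵–10 µM, preincubated 15 min at 37 °C in 50 mM sodium phosphate, pH 7.4. Reaction started by adding 200 µM Amplex Red, 2 U/mL horseradish peroxidase and 2 mM p-tyramine. IC50 came from dose-response curves in quadruplicate, as mean ± S.E.M.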

[3] = species: Homo sapiens; assay: Selectivity index, ratio of IC50 for recombinant human MAO-A to IC50 for recombinant human MAO-B
[4] = target: T1, Amine oxidase [flavin-containing] B; assay: Competitive inhibition of recombinant human MAO-B assessed as Vmax for substrate using varying level of benzylamine substrate preincubated for 15 mins followed by substrate addition measured after 20 mins by Lineweaver-Burk plot analysis
Outline: (§1)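 Recombinant human MAO-B with benzylamine at 0.065, 0.125, 0.25, 0.5, 1, 2 and 4 mM, with inhibitor at 0, 0.3, 1 and 3 nM. Amplex Red/HRP H2O2-coupled fluorescence in 50 mM sodium phosphate pH 7.4 at 37 °C. Initial rates taken from progression curves; Lineweaver-Burk double-reciprocal analysis.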

[5] = target: T1, Amine oxidase [flavin-containing] B; assay: Competitive inhibition of recombinant human MAO-B using varying level of benzylamine substrate preincubated for 15 mins followed by substrate addition measured after 20 mins by Lineweaver-Burk plot analysis; outline: as §1
[6] = system: Mus musculus; assay: Anti-parkinson's activity in MPTP-induced C57Bl/6 mouse model of Parkinson's disease assessed as restoration of MPTP-induced weight loss at 30 mg/kg, po administered for 3 consecutive days; format: functional, organism-based
Outline: (§2)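 Male C57Bl/6 mice, 10 weeks old, 23–25 g (n = 5-8 per group). MPTP-HCl 20 mg/kg i.p., given as 4 injections at 2 h intervals. Drug 30 mg/kg/day p.o. for 3 consecutive days spanning MPTP dosing. Vehicle was 12.5% castor oil/ethanol (equal parts) in distilled water. Saline-treated controls.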

[7] = system: Mus musculus; assay: Anti-parkinson's activity in MPTP-induced C57Bl/6 mouse model of Parkinson's disease assessed as restoration of motor ability by measuring ascending ability to reach stable position at 30 mg/kg, po administered for 3 consecutive days measured 6 days after MPTP injection by coathanger method; format: functional, organism-based; outline: as §2
[8] = system: Mus musculus; assay: (§3) Anti-parkinson's activity in MPTP-induced C57Bl/6 mouse model of Parkinson's disease assessed as restoration of motor ability at 30 mg/kg, po administered for 3 consecutive days measured 6 days after MPTP injection by vertical grid test; format: functional, organism-based; outline: as §2
[9] = system: Mus musculus; assay: Restoration of MPTP-induced tyrosine hydroxylase enzyme activity loss in C57Bl/6 mouse assessed as enzyme activity loss in DAergic neurons of substantia nigra pars compacta at 30 mg/kg, po administered for 3 consecutive days measured 6 days after MPTP injection by DAB staining based microscopic method; format: functional; outline: as §2
[10] = system: Mus musculus; assay: as §3, with “MPTP-induced reduction in TH-immunoreactive fiber density in striatum” for “motor ability”, “DAB staining based microscopic method” for “vertical grid test”; format: functional, organism-based; outline: as §2

| IC50 [1] | IC50 [2] | Ratio IC50 [3] | Structure (SMILES) | further results |
| --- | --- | --- | --- | --- |
| 1050 nM | > 100000 nM | > 95 | NC(=O)c1ccc(OCc2ccccc2F)cc1 |  |
| 452 nM | > 100000 nM | > 220 | NCc1ccc(OCc2ccc(F)cc2)cc1 |  |
| 175 nM | > 30000 nM | > 170 | COc1cccc(COc2ccc(CN)cc2)c1 |  |
| 1460 nM | > 100000 nM | > 68 | NCc1ccc(OCc2ccccc2F)cc1 |  |
| 2480 nM | > 100000 nM | > 40 | Nc1ccc(OCc2cccc(F)c2)cc1 |  |
| 283 nM | > 100000 nM | > 350 | COc1ccc(COc2ccc(CN)cc2)cc1 |  |
| 3230 nM | > 100000 nM | > 31 | NCc1ccc(OCc2ccccc2)cc1 |  |
| 271 nM | > 100000 nM | > 360 | NC(=O)c1ccc(OCc2ccc(F)cc2)cc1 |  |
| 257 nM | > 100000 nM | > 380 | NCc1ccc(OCc2cccc(Cl)c2)cc1 |  |
| 16 nM |  |  | CC(=O)N[C@H]1CC(=O)N(c2ccc(OCc3cccc(F)c3)cc2)C1 [SEMBRAGILINE] |  |
| 926 nM | > 100000 nM | > 100 | NCc1ccc(OCc2cccc(F)c2)cc1 |  |
| 1110 nM | > 100000 nM | > 90 | NC(=O)c1ccc(OCc2cccc(C(F)(F)F)c2)cc1 |  |
| 136 nM | > 100000 nM | > 730 | NCc1ccc(OCc2ccc(C(F)(F)F)cc2)cc1 |  |
| > 10000 nM | > 30000 nM |  | Nc1ccc(OCc2ccccc2F)cc1 |  |
| 440 nM | > 30000 nM | > 68 | NCc1ccc(OCc2ccc(Cl)cc2)cc1 |  |
| 1550 nM | > 100000 nM | > 65 | NC(=O)c1ccc(OCc2cccc(F)c2)cc1 |  |
| 642 nM | > 100000 nM | > 150 | NC(=O)c1ccc(OCc2ccc(C(F)(F)F)cc2)cc1 |  |
| 3320 nM | > 100000 nM | > 30 | Nc1ccc(OCc2ccc(F)cc2)cc1 |  |
| > 10000 nM | > 10000 nM |  | COc1ccc(CN[C@@H](C)C(N)=O)cc1 |  |
| 3150 nM | > 100000 nM | > 32 | NCc1ccc(OCc2ccccc2C(F)(F)F)cc1 |  |
| 402 nM | > 100000 nM | > 240 | Nc1ccc(OCc2ccc(C(F)(F)F)cc2)cc1 |  |
| > 10000 nM | > 100000 nM |  | Nc1ccc(OCc2ccccc2C(F)(F)F)cc1 |  |
| 2020 nM | > 100000 nM | > 49 | NC(=O)c1ccc(OCc2ccccc2C(F)(F)F)cc1 |  |
| 1510 nM | > 100000 nM | > 66 | Nc1ccc(OCc2cccc(C(F)(F)F)c2)cc1 |  |
| 387 nM | > 100000 nM | > 250 | NCc1ccc(OCc2cccc(C(F)(F)F)c2)cc1 |  |

| Structure (SMILES) | IC50 [1] | IC50 [2] | Ratio IC50 [3] | further results |
| --- | --- | --- | --- | --- |
| NCCc1ccc(OCc2cccc(Cl)c2)cc1 | 62 nM | > 100000 nM | > 1600 |  |
| NCCc1ccc(-c2cccc(F)c2)cc1 | > 10000 nM | > 10000 nM |  |  |
| NCCc1ccc(OCc2ccccc2F)cc1 | 396 nM | > 10000 nM | > 25 |  |
| NCCc1ccc(OCc2ccccc2C(F)(F)F)cc1 | 1800 nM | > 100000 nM | > 55 |  |
| NCCc1ccc(-c2cccc(Cl)c2)cc1 | 2110 nM | > 10000 nM | > 4.7 |  |
| NCCc1ccc(-c2ccc(C(F)(F)F)cc2)cc1 | 41 nM | > 10000 nM | > 240 |  |
| NCCc1ccc(OCc2ccc(F)cc2)cc1 | 109 nM | > 100000 nM | > 910 |  |
| COc1ccc(-c2ccc(CCN)cc2)cc1 | 5760 nM | > 10000 nM | > 1.7 |  |
| NCCc1ccc(OCc2ccccc2Cl)cc1 | 2850 nM | > 10000 nM | > 3.5 |  |
| NCCc1ccc(OCc2ccc(Cl)cc2)cc1 | 59 nM | > 100000 nM | > 1600 |  |
| Cl.NCCc1ccc(OCc2ccc(C(F)(F)F)cc2)cc1 | 9 nM | > 100000 nM | > 11000 | Vmax [4]: 5.86 ×10⁷ U/min; Ki [5]: 6.88 nM; Activity [6]: Active; Activity [7]: Active; Activity [8]: Active; Activity [9]: 38%; Activity [10]: Active |
| NCCc1ccc(-c2ccccc2Cl)cc1 | 8340 nM | > 10000 nM | > 1.2 |  |
| NCCc1ccc(-c2cccc(C(F)(F)F)c2)cc1 | 1570 nM | > 10000 nM | > 6.4 |  |
| COc1cccc(COc2ccc(CCN)cc2)c1 | 305 nM | > 10000 nM | > 33 |  |
| NCCc1ccc(-c2ccc(F)cc2)cc1 | 6810 nM | > 10000 nM | > 1.5 |  |
| NCCc1ccc(OCc2cccc(C(F)(F)F)c2)cc1 | 110 nM | > 100000 nM | > 900 |  |
| COc1cccc(-c2ccc(CCN)cc2)c1 | 5000 nM | > 10000 nM | > 1.9 |  |
| NCCc1ccc(-c2ccc(Cl)cc2)cc1 | 625 nM | > 10000 nM | > 16 |  |
| NCCc1ccc(OCc2cccc(F)c2)cc1 | 193 nM | > 100000 nM | > 510 |  |
| NCCc1ccc(-c2ccccc2F)cc1 | > 10000 nM | > 10000 nM |  |  |
